Experimental data reported in publication PMC7781173 (Amino Acids, 2021).

Tests used:
C5 = details: background statement, reference not given; cited from earlier work
human C5 [1] = biological target: T1, human C5 (Homo sapiens, UniProt P01031); details: ref Hoarty et al. [2015]; Ricardo et al. [2017]; cited from earlier work
C5b = details: prevents assembly of the MAC; ref Yee et al. [2015]; cited from earlier work
human C5 [2] = biological target: T1, human C5; experiment: Ex vivo human whole blood assay; type: cell-based; details: summary statement
How it was run: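 Fresh blood from healthy volunteers, anticoagulated with lepirudin at 50 μg/mL. Pre-treated with test compound (1 nM to 1 μM) for 30 min at 37 °C, then stimulated with E. coli O111:B4 LPS at 200 ng/mL for 24 h at 37 °C. Centrifuged at 2000×g for 10 min at 4 °C; plasma C5a quantified by commercial ELISA. Concentration–response format.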

rodent C5 = details: ref Hoarty et al. [2015]; Ricardo et al. [2017]; cited from earlier work

T1 sequence (P01031 19-673 limits assumed): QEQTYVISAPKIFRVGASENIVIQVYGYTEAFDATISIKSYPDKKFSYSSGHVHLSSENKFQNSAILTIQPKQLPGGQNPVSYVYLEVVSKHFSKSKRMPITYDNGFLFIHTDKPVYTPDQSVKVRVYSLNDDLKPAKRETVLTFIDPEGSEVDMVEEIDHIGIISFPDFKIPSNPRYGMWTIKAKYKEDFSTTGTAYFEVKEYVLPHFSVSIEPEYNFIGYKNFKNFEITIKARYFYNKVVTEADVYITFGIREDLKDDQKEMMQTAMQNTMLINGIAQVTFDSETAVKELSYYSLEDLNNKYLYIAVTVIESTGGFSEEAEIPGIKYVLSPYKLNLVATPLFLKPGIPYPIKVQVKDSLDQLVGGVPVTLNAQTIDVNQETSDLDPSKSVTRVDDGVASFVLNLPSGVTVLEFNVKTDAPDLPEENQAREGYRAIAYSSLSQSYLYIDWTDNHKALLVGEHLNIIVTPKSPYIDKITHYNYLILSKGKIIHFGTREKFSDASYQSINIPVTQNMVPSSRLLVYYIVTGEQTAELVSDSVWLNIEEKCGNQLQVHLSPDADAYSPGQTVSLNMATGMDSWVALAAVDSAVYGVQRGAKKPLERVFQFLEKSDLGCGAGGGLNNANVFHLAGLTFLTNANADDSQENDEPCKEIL
T1 sequence (P01031 678-1676 limits assumed): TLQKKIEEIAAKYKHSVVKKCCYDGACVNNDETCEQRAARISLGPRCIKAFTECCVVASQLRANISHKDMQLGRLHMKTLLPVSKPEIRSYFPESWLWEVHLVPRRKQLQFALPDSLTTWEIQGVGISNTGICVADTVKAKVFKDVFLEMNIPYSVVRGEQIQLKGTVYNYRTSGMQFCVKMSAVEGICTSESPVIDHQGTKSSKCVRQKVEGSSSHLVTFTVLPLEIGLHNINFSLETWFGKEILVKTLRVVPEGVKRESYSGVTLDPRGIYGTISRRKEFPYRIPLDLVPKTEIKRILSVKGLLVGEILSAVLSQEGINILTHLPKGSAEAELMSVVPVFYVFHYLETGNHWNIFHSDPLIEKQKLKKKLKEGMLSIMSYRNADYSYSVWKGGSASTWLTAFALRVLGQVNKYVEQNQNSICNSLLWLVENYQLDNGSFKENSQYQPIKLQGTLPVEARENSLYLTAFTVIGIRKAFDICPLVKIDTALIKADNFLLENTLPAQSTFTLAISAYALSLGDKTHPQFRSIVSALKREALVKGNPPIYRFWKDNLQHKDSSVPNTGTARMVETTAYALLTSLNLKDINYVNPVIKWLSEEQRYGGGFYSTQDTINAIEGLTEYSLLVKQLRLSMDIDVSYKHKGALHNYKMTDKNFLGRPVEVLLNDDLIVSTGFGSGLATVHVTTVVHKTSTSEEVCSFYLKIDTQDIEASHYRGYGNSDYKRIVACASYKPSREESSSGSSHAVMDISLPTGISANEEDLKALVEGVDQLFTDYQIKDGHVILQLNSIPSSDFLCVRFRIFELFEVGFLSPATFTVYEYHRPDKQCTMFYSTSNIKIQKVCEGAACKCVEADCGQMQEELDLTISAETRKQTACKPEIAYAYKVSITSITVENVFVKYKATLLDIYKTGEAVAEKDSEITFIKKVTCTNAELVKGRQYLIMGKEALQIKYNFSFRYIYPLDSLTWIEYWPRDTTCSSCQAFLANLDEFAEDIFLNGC

What does the source list for zilucoplan?
C5 cleavage (C5): inhibit C5 cleavage; human C5 cleavage (human C5 [1]): does bind and inhibit human C5 cleavage; binding to C5b; C5b binding to C6 (C5b): binds to C5b, thereby competitively inhibiting C5b binding to C6; LPS-induced C5a production from human blood (human C5 [2]): blocks LPS-induced C5a production; rodent C5 cleavage (rodent C5): little to no effect
